Laboratory results taken from ChEMBL document CHEMBL1150814, “Schizanrins [corrected] B, C, D, and E, four new lignans from Kadsura matsudai and their antihepatitis activities” (J Nat Prod, 2001).
Values after ≈ are worked out from the molar mass of the structure shown. Active and inactive are the calls of the source. The rule behind the calls is not given here.

Tests used:
[1] = tested on: Human immunodeficiency virus; experiment: Antiviral activity against HIV replication in human H9 lymphocytes; type: functional, organism-based
Hepatitis B virus [2] = experiment: Antiviral activity against Hepatitis B virus infected in human MS-G2 cells assessed as inhibition of early antigen secretion at 20 ug/ml after 3 days by ELISA; type: functional
Outline: (§1)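 MS-G2 cells (HepG2 transfected with two copies of HBV genome, secreting virus) grown in RPMI-1640 with 10% fetal calf serum at 37 °C, 5% CO2. Seeded 3 × 10^5 cells/well, attached overnight, then given compound in DMSO (1, 5, 10, 20 μg/mL; DMSO ≤2.5 μL/mL; DMSO-only control). Media collected at 3 days. HBsAg and HBeAg measured by ELISA at 490 nm. % inhibition taken relative to control.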

Hepatitis B virus [3] = experiment: Antiviral activity against Hepatitis B virus infected in human MS-G2 cells assessed as inhibition of early antigen secretion at 10 ug/ml after 3 days by ELISA; type: functional; set-up: scale not given: the % may be the effect or the level left; outline: as §1
[4] = Cytotoxicity against human MS-G2 cells at 20 ug/ml by AST method; type: cell-based
Outline: (§2)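 Cell damage in compound-treated MS-G2 cultures was measured by aspartate transaminase (AST) kit. AST above 25 IU/L was taken as indicating cell damage or lysis.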

[5] = Cytotoxicity against human MS-G2 cells at 10 ug/ml by AST method; type: cell-based; outline: as §2
Hepatitis B virus [6] = experiment: Antiviral activity against Hepatitis B virus infected in human MS-G2 cells assessed as inhibition of surface antigen secretion at 10 ug/ml after 3 days by ELISA; type: functional; set-up: scale not given: the % may be the effect or the level left; outline: as §1
Hepatitis B virus [7] = experiment: Antiviral activity against Hepatitis B virus infected in human MS-G2 cells assessed as inhibition of surface antigen secretion at 20 ug/ml after 3 days by ELISA; type: functional; outline: as §1
H9 = experiment: Cytotoxicity against human H9 cells; type: cell-based

Row | SMILES | Activity [1] | Activity (Hepatitis B virus [2]) | Activity (Hepatitis B virus [3]) [%] | Activity [4] [IU/L] | Activity [5] [IU/L] | Activity (Hepatitis B virus [6]) [%] | Activity (Hepatitis B virus [7]) | IC50 (H9) [µg/mL]
1 | CC=C(C)C(=O)O[C@@H]1c2cc3c(c(O)c2-c2c(cc(OC)c(OC)c2OC)C[C@@H](C)[C@H]1C)OCO3 | inactive | Toxic | 25.8 | 47.8 | 16.8 | <25 | Toxic | 
2 | COC1=C(OC)C(=O)[C@]23COc4c5c(cc(c42)[C@H](OC(=O)/C=C/c2ccccc2)[C@H](C)[C@H](C)CC3=C1)OCO5 [SCHIARISANRIN D] |  | 42.9% | 27 | 22 | 20.1 | <25 | <25% | 
3 | CCC(C)C(=O)O[C@@H]1c2cc3c(c(O)c2-c2c(cc(OC)c(OC)c2OC)C[C@@H](C)[C@H]1C)OCO3 (stereo partly specified) [SCHIZARIN B] | inactive | 42.1% | 40.7 | 15.5 | 17.6 | 42.6 | 54.9% | 
4 | CCCCCC(=O)O[C@@H]1c2cc3c(c(O)c2-c2c(cc(OC)c(OC)c2OC)C[C@@H](C)[C@H]1C)OCO3 [SCHIZARIN C] | inactive | Toxic | <25 | 35.9 | 16 | <25 | Toxic | 
5 | COc1cc2c(c(OC)c1OC)-c1c(cc3c(c1O)OCO3)[C@@H](OC(=O)c1ccccc1)[C@H](C)[C@H](C)C2 [SCHIZARIN E] | inactive | Toxic | 31.8 | 44.3 | 20.2 | <25 | Toxic | 2.08 (≈ 4.11 µM)
6 | CCC(C)C(=O)O[C@H]1c2cc3c(c4c2C(C(=O)C(=O)OC)(CO4)/C(=C\C(=O)OC)C[C@@H](C)[C@H]1C)OCO3 (stereo partly specified) [TAIWANSCHIRIN A] |  | 43% | <25 | 14.8 | 14.1 | <25 | <25% | 
